How the values were obtained:
[1] = target: GABA-A receptor; anion channel; assay: Displacement of [3H]GABA from Gamma-aminobutyric acid A receptor ofrat brain membranes; set-up: species or system Rattus norvegicus
Method in brief: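 Male Wistar rat whole-brain synaptic membranes, frozen at -20 °C for at least 18 h, Triton X-100 (0.05%) treated at 37 °C for 30 min. Filtration, scintillation counting. Nonspecific binding with 100 μM muscimol. IC50 by log-probit analysis; means of two triplicate experiments.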

[2] = target: GABA B receptor (Rattus norvegicus, UniProt O88871+Q9Z0U4); assay: Displacement of [3H]baclofen from Gamma-aminobutyric acid type B receptor of rat brain membranes; type: cell membranes, Membrane
Chain of GABA B receptor (Q9Z0U4 whole entry): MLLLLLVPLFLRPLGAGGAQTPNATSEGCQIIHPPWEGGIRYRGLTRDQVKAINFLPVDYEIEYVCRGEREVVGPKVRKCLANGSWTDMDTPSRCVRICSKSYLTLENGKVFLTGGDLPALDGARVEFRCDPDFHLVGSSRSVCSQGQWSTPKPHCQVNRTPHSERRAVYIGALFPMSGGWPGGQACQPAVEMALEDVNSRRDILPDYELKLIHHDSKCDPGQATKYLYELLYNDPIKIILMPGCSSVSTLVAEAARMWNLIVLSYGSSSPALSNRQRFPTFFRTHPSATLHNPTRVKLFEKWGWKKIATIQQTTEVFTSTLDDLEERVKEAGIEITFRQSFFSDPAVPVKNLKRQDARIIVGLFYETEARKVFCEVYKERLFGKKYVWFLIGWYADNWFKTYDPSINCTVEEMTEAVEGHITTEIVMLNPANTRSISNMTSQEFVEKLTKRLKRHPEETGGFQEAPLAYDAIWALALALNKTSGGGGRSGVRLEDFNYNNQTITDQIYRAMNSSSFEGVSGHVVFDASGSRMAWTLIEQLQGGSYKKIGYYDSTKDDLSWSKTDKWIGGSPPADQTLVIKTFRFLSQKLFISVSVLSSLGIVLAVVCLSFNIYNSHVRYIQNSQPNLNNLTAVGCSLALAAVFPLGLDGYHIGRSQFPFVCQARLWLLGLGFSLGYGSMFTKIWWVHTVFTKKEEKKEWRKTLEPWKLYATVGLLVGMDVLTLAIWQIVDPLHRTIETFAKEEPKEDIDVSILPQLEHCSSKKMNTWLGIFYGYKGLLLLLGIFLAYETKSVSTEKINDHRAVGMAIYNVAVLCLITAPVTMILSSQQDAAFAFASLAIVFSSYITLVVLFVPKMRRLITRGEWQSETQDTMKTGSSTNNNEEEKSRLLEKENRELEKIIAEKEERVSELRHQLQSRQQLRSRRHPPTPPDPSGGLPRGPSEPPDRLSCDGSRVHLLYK
Chain of GABA B receptor (O88871 whole entry): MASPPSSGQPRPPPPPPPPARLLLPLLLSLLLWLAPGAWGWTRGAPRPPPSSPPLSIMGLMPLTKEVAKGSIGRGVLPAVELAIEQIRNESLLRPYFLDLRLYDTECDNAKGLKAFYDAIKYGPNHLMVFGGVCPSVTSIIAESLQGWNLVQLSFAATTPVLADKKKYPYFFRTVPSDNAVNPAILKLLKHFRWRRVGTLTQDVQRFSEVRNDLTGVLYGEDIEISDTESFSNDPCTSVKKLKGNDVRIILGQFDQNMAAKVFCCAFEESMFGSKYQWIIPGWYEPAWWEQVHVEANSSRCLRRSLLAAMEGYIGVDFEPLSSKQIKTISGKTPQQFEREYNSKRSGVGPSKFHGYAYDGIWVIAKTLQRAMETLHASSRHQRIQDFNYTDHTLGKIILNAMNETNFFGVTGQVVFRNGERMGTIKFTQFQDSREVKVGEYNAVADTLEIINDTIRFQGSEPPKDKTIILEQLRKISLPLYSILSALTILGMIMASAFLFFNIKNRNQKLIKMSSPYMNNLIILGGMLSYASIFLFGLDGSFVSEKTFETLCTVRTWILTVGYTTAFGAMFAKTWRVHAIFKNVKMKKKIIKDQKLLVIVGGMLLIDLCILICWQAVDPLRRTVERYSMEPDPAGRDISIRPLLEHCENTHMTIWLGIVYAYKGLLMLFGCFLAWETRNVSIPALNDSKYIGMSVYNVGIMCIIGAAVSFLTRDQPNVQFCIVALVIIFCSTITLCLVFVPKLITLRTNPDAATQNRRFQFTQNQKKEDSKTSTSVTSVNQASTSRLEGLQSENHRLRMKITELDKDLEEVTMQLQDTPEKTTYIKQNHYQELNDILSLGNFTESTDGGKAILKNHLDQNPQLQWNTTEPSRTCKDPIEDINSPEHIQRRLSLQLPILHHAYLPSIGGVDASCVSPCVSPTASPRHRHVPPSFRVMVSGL
Method in brief: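 Rat whole-brain synaptic membranes were water-washed and frozen at -20 °C for at least 18 h. They were then washed repeatedly in 50 mM Tris-HCl pH 7.4 with 2.5 mM CaCl2 at 20 °C. The assay was stopped by centrifugation and read by scintillation counting. IC50 values are means of two experiments.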

CC(C)Oc1ccc(C(CN)CC(=O)O)cc1 (centres undefined)
IC50 [1]: > 100 µM

NCC(CC(=O)O)C1Cc2ccccc2O1 (centres undefined)
IC50 [2]: > 100 µM
IC50 [1]: > 100 µM

COc1ccc2oc(C(CN)CC(=O)O)cc2c1 (centres undefined)
IC50 [2]: 5.6 µM
IC50 [1]: > 100 µM

NCC(CC(=O)O)c1ccc(OCc2ccc(Cl)s2)cc1 (centres undefined)
IC50 [1]: > 100 µM

COc1ccc2c(c1)CC(C(CN)CC(=O)O)O2 (centres undefined)
IC50 [2]: > 100 µM
IC50 [1]: > 100 µM

NCC(CC(=O)O)c1ccc(O)cc1 (centres undefined)
IC50 [2]: > 100 µM
IC50 [1]: > 100 µM

NCC(CC(=O)O)c1cc2ccccc2o1 (centres undefined)
IC50 [2]: 18 µM
IC50 [1]: > 100 µM

NCC(CC(=O)O)c1ccc(OCc2ccccc2)cc1 (centres undefined)
IC50 [2]: > 100 µM
IC50 [1]: > 100 µM

NCC(CC(=O)O)c1ccc(OCc2ccc(F)cc2)cc1 (centres undefined)
IC50 [2]: > 100 µM
IC50 [1]: > 100 µM

Cn1c(=O)oc2cc(C(CN)CC(=O)O)ccc21 (centres undefined)
IC50 [2]: > 100 µM
IC50 [1]: > 100 µM

NCc1cc(=O)[nH]o1 [MUSCIMOL]
IC50 [1]: 0.01 µM
